Screening results from PubChem BioAssay.
TCR CD3 inh = inhibitors of human TCR-CD3 interaction. TAMRA-labeled TCR probe fluorescence, biochemical. inhibition, % at 9.4 µM. actives 0.37% (n = 360,000); in the data active = inhibition above about 19%;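 note: recombinant mutant TCR 2C K166C tagged with TAMRA read by polarization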
ABHD4 inh = inhibits mouse alpha/beta hydrolase domain 4; Q8VD66; purified mABHD4, FP-Rh probe fluorescence polarization; inhibition, % at 8.92 µM; actives 0.54% (n = 370,000);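 active = inhibition exceeding the mean over every tested compound plus 3 SD, cut at about 30% in these data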
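Material: mouse ABHD4 enzyme, wild type; Benchmarks: S159A mutant high control, sample median low control; Buffer or medium: HEPES pH 7.0, NaCl, Pluronic buffer; Signal: fluorescence polarization; Read-out: percent inhibition of probe binding, normalized to plate controls; Timing: pre-incubation 45 min, probe exposure 60 min, at 25 °C; Dosing: 8.92 µM, single dose.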
HTRA1 inh = inhibitors of human serine peptidase HTRA1 | recombinant HTRA1, FP-rhodamine activity-based probe, fluorescence polarization | inhibition, % at 5.96 µM | actives 0.5% (n = 340,000); in the data active = inhibition above about 36%
DDE Tn7 FP inh = DD(E)-Tn7 binding inhibition, primary FP screen | P02675 | FP displacement of FITC-Tn7 peptide from fibrin DD(E); 0% = median of compound wells per plate | inhibition, % at 8.3 µM | actives 0.13% (n = 370,000) | AID 720508;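 active = inhibition above the mean of compounds falling within the control limits plus 3 SD of them, cut at about 14% in these data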
Target sequence (P02675 whole entry, looked up): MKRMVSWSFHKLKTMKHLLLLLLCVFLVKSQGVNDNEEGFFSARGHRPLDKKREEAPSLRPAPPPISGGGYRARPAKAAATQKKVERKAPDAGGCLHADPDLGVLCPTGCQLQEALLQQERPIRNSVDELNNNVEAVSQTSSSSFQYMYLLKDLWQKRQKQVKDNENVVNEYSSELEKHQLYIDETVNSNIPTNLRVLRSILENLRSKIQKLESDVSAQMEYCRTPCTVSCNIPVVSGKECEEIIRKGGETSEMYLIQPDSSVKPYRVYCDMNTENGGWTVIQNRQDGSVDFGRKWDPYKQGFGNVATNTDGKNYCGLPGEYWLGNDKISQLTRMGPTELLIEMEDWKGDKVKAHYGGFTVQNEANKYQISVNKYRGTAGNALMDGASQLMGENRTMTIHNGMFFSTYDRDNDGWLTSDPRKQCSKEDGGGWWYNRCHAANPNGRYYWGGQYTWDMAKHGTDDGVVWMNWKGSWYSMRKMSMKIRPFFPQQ
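Test system – human fibrin DD(E) · Times – 10 min preincubation, 3 h with tracer, room temperature · Detection – fluorescence polarization of the labelled Tn7 tracer · Measure – percent inhibition normalized to high-control wells · Benchmarks – high control wells with 10 µM unlabelled Aha-Tn7 peptide (full inhibition) · Repeats – singlicate testing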
Tn6 DDE FP = DD(E)-Tn6 binding inhibition, primary FP screen; P02675; Fibrin DD(E) TRITC-Tn6 fluorescence polarization displacement; inhibition, % at 8.3 µM; actives 0.21% (n = 370,000); AID 720509;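 active = inhibition above a per-campaign cutoff: mean of compounds within control limits plus 3 SD, cut at about 15% in these data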
SIAE primary = human SIAE inhibition, primary screen. Q9HAT2. AID 1053197. actives 0.69% (n = 370,000). SIAE FP-Rh probe binding, fluorescence polarization. inhibition, % at 9.66 µM;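 active = inhibition above a cutoff: mean of compounds within the control limits plus 3 SD of those, cut at about 17% in these data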
mABHD4 conf = confirmation of mouse ABHD4 inhibitors; inhibition, % at 8.92 µM; actives 55% (n = 1,800); shares compounds with ABHD4 inh; AID 720658; purified mABHD4, FP-Rh probe fluorescence polarization;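 active = mean inhibition across replicates above the hit cutoff set in the primary screen, cut at about 30% in these data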
Of the large screens only hits and unclear results are named; the others gave an inactive call (follow-up assays come after a bar, where shown). Rows were chosen to be rich in hits. Some 1.8% of all compounds tested hit in one or more screens of this group.

NC(=O)c1ccsc1NC(=O)c1ccc([N+](=O)[O-])o1	ABHD4 inh 50 | mABHD4 conf 56
CCOc1ccccc1C(=O)Nc1ccc(C(=O)NCC2COc3ccccc3O2)cc1 (stereo not drawn)	none (no result: TCR CD3 inh, HTRA1 inh)
Nc1ccc2cc3[nH]c4cc(N)ccc4c3nc2c1	ABHD4 inh 36 | mABHD4 conf 72
O=C(CSc1nncn1-c1ccccn1)Nc1cccc(Cl)c1	none
Cc1cc2nc(CCN(C(=S)NCC3CCCO3)C3CCCC3)[nH]c2cc1C (stereo not drawn)	none
O=C(NNC(=O)c1ccncc1)c1ccccc1	none
CCCC(=O)Nc1nc(C)c(-c2csc(Nc3cc(OC)ccc3OC)n2)s1	ABHD4 inh 32 | mABHD4 conf 58
O=c1c(-c2ccco2)nc2ccccc2n1C(c1ccccn1)c1nc2ccccc2[nH]1 (stereo not drawn)	ABHD4 inh 38 (no result: HTRA1 inh) | mABHD4 conf inactive
CC(=O)c1ccc(NC(=O)CSc2nnc(-c3ccco3)c(-c3ccco3)n2)cc1	ABHD4 inh 45.1 | mABHD4 conf 29.5
Cc1ccc(C(=O)OC(C)C(=O)Nc2ccc(S(N)(=O)=O)cc2)cc1S(=O)(=O)N1CCOCC1 (stereo not drawn)	none
CC1=NN(Cc2ccccc2)C(=O)C1C(c1ccc(Cl)cc1)C(C#N)C#N (stereo not drawn)	ABHD4 inh 83 | mABHD4 conf inactive
CCCCNc1c(-c2ccc(SC(C)CC)cc2)nc2ccccn12 (stereo not drawn)	ABHD4 inh 40 | mABHD4 conf 69
Nc1ncnc2c1ncn2[C@@H]1O[C@H](C(=O)N[C@@H](CCc2ccccc2)C(=O)N2CCN(C(=O)N3CCCCC3)CC2)[C@@H](O)[C@H]1O	none (no result: HTRA1 inh)
C(=C\c1ccccc1)/CN1CCN(C(c2ccccc2)c2ccccc2)CC1	ABHD4 inh 95 | mABHD4 conf inactive
COc1ccc(N2CCC(CNC(=S)Nc3ccc(C)cc3C)C2)cc1 (stereo not drawn)	none
Cc1cc(C)c(C#N)c(SCc2ccccc2)n1	none
CCOC(=O)c1c(/N=C/c2cccc([N+](=O)[O-])c2O)sc(C)c1C	ABHD4 inh 33 | mABHD4 conf inactive
Cc1ccc2nc(CSc3nc(C)cc(C)c3C#N)[nH]c2c1	ABHD4 inh 44.3 | mABHD4 conf inactive
O=C1S/C(=C\c2ccc(O)c([N+](=O)[O-])c2)C(=O)N1c1ccccc1Cl	ABHD4 inh 54.8 | mABHD4 conf 44.1
C=CCN1C(=O)/C(=C2/Sc3ccccc3N2C)SC1=Nc1c(C)n[nH]c1C	none (no result: TCR CD3 inh, ABHD4 inh, DDE Tn7 FP inh, Tn6 DDE FP, SIAE primary)
O=C(NC1CCCCN(Cc2ccc(Cl)cc2)C1=O)c1ccc2ccccc2c1 (stereo not drawn)	none (no result: TCR CD3 inh, HTRA1 inh)
O=C(CN1C(=O)S/C(=C\c2ccc(O)c([N+](=O)[O-])c2)C1=O)Nc1ccc(N2CCOCC2)cc1	none
Cc1csc(N=Cc2ccc([N+](=O)[O-])o2)n1	ABHD4 inh 30 | mABHD4 conf inactive
CCCCNc1c(-c2ccc(-c3ccc(C(C)=O)cc3)c(OC)c2)nc2cc(C)ccn12	ABHD4 inh 46 | mABHD4 conf 56
CCCN(CCC)CCN1CCN(C(=O)[C@H](CCc2ccccc2)NC(=O)[C@H]2O[C@@H](n3cnc4c(N)ncnc43)[C@H](O)[C@@H]2O)CC1	none (no result: HTRA1 inh)
O=S1(=O)c2ccc(N3CCCC3)cc2Oc2ccccc2CN1Cc1cn(Cc2ccc(F)cc2)nn1	none (no result: TCR CD3 inh, HTRA1 inh)
CCCCCCCN(c1ccccc1)[C@@H]1C[C@H]2CCCC(=O)N3CC[C@@H](C1)[C@@H]23	ABHD4 inh 30.9 | mABHD4 conf 53.3
CC(=O)N1CCN(c2ccc(NCc3ccc(Br)o3)cc2)CC1	ABHD4 inh 37.6 | mABHD4 conf inactive
C=CCNC(=O)c1ccc(OC2CCN(S(=O)(=O)N(C)C)CC2)cc1	none
Cc1ccc(-c2nnc(SCC(=O)Nc3ccc(OCc4ccccc4)cc3)n2-c2ccc(Cl)cc2)cc1	none (no result: TCR CD3 inh, HTRA1 inh)
Cc1ccc(S(=O)(=O)N2c3ccc(F)cc3C[C@H]2CSc2ccccc2)cc1	none (no result: TCR CD3 inh, HTRA1 inh)
CCN(C(=S)NC(=O)C1CC1)c1ccccc1	none
Cc1ccc2c(c1)C1CS(=O)(=O)N(Cc3ccccc3)C(=O)N1C2 (stereo not drawn)	none (no result: TCR CD3 inh, HTRA1 inh)
O=C(CSC1=NNC(c2ccccn2)S1)Nc1ccccc1 (stereo not drawn)	ABHD4 inh 53 | mABHD4 conf inactive
CCOC(=O)[C@@]12CN(C(=O)OC(C)(C)C)CC=C1N(Cc1ccc(OC)cc1)C(=O)[C@H]2CC(=O)NCCCCc1ccccc1	none (no result: TCR CD3 inh, HTRA1 inh)
COC(=O)[C@]12C[C@H](CC(=O)NCCCCc3ccccc3)C(=O)N(Cc3ccccc3)C1=C[C@H](C(C)C)O[C@@H]2C1CC1	none (no result: HTRA1 inh)
C/C=C/COC(=O)c1[nH]c2c(c1C)C(=O)CC(c1ccco1)C2 (stereo not drawn)	ABHD4 inh 31.9 | mABHD4 conf inactive
CC(=O)c1c(C)[nH]c(C(=O)OCC(=O)NNC(=O)c2ccc([N+](=O)[O-])cc2)c1C	none
COC(=O)[C@]12C[C@H](CC(=O)N3CCN(C(=O)c4ccco4)CC3)C(=O)N(CCC3=CCCCC3)C1=C[C@H](C(C)(C)C)O[C@@H]2C	none (no result: HTRA1 inh)
Cc1cc(NS(=O)(=O)c2ccc(NC(=O)Cc3ccccc3)cc2)no1	none (no result: TCR CD3 inh, HTRA1 inh)
O=C(NNC(=S)NC1CCCCC1)c1sc2ccccc2c1Cl	ABHD4 inh 31 | mABHD4 conf inactive
NC(=S)NN=Cc1nccc2c(N)cccc12	ABHD4 inh 36 | mABHD4 conf 44
CCOC(=O)C1Nc2ccccc2C2C(O)C(O)CC12 (stereo not drawn)	ABHD4 inh 51 | mABHD4 conf inactive
Cc1[nH]n(-c2ncc(-c3ccccc3)s2)c(=O)c1C(c1ccc(Cl)cc1)C(C#N)C#N (stereo not drawn)	ABHD4 inh 48.9 | mABHD4 conf 51.6
O=c1c2cc3c(=O)n(-c4ccccc4O)c(=O)c3cc2c(=O)n1-c1ccccc1O	ABHD4 inh 30 | mABHD4 conf inactive
O=C(N[C@@H](Cc1cccnc1)C(=O)N1CCC[C@H]1C(=O)NC1CCCC1)c1ccccc1	none (no result: HTRA1 inh)
CCOC(=O)NC1(NCC(C)C)Oc2ccccc2O1	ABHD4 inh 33 | mABHD4 conf inactive
CC(C)(C)/C(O)=C/c1nc2cc(Cl)ccc2oc1=O	ABHD4 inh 31.8 | mABHD4 conf inactive
CCN(C(C)=O)c1cnc(C=NNC(N)=S)c2ccccc12	none
Cc1ccccc1CSc1nnnn1-c1ccc(C(N)=O)cc1	none
CCOc1ccc(NS(=O)(=O)c2ccc(Cl)c(N=Nc3c(O)[nH]c(=S)[nH]c3=O)c2)cc1Br	ABHD4 inh 39 | mABHD4 conf 52
CCOc1ccc(CCNC(=O)c2cc3sccc3n2Cc2ccccc2)cc1OCC	none (no result: TCR CD3 inh, HTRA1 inh)
